Assay results from ChEMBL document CHEMBL2401666, “Structure-based design of novel HCV NS5B thumb pocket 2 allosteric inhibitors with submicromolar gt1 replicon potency: discovery of a quinazolinone chemotype” (Bioorg Med Chem Lett, 2013).

What was measured:
[1] = Half life in human liver microsomes at 2 uM; assay type: ADME, Microsome
[2] = Half life in rat liver microsomes at 2 uM; assay type: ADME, Microsome
[3] = Permeability across apical to basolateral side in human Caco2 cells at 10 uM; assay type: ADME, cell-based; conditions: Caco-2, read-out: permeability
Outline: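 Caco-2 monolayer, apical-to-basolateral transport at 10 µM across a pH 6.8–7.4 gradient; apparent permeability in cm/s ×10^-6.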

[4] = Lipophilicity, log D of the compound at pH 7.4; assay type: physicochemical; conditions: buffer

SMILES | half-life at 2 µM [1] | half-life at 2 µM [2] | Papp A→B at 10 µM [3] | logD [4]
CC(C)N(c1ccc(Oc2ncccc2C(F)(F)F)cc1C(=O)O)C(=O)[C@H]1CC[C@H](C)CC1 | 1.15 h | 1 h | 19 ×10⁻⁶ cm/s | –
COc1ccnc(Oc2ccc3c(c2)c(=O)ncn3Cc2c(F)cc(F)cc2F)c1C(F)(F)F | 1.4 h | 0.25 h | 7.9 ×10⁻⁶ cm/s | 3.3
COc1ccc2c(c1)c(=O)ncn2Cc1ccc(F)cc1F | – | – | – | 1.8
O=c1ncn(Cc2c(F)cc(F)cc2F)c2ccc(Oc3ccccc3)cc12 | – | – | – | 3.2
O=c1ncn(Cc2c(F)cc(F)cc2F)c2ccc(Oc3cccnc3C(F)(F)F)cc12 | > 5 h | 0.367 h | 11 ×10⁻⁶ cm/s | 2.9
O=c1ncn(CC2CCCC2)c2ccc(Oc3ncccc3C(F)(F)F)cc12 | – | – | – | 3.3
O=c1ncn(Cc2c(F)cc(F)cc2F)c2ccc(Oc3cnccc3C(F)(F)F)cc12 | – | – | – | 3
O=c1ncn(Cc2c(F)cc(F)cc2F)c2ccc(Oc3ccccc3C(F)(F)F)cc12 | – | – | – | 4.2
CC(C)N(c1ccc(Oc2ccccc2C(F)(F)F)cc1C(=O)O)C(=O)[C@H]1CC[C@H](C)CC1 | 1.98 h | 1.53 h | 17 ×10⁻⁶ cm/s | –
O=c1nc[nH]c2ccc(Oc3ncccc3C(F)(F)F)cc12 | – | – | – | 2.5

Further lines, results first:

half-life at 2 µM [1] | half-life at 2 µM [2] | Papp A→B at 10 µM [3] | logD [4] | SMILES
2.05 h | 0.633 h | 12 ×10⁻⁶ cm/s | 3.3 | O=c1ncn(Cc2c(F)cc(F)cc2F)c2ccc(Oc3ncccc3C(F)(F)F)cc12
1.33 h | 0.433 h | 11 ×10⁻⁶ cm/s | 3.5 | COc1ccnc(Oc2ccc3c(c2)c(=O)ncn3Cc2ccc(F)cc2F)c1C(F)(F)F
0.75 h | 0.25 h | 8.4 ×10⁻⁶ cm/s | 3.8 | Cc1ccc(Cn2cnc(=O)c3cc(Oc4ncccc4C(F)(F)F)ccc32)c(F)c1
– | – | – | 3.7 | Cc1ccc(Cn2cnc(=O)c3cc(Oc4ncccc4C(F)(F)F)ccc32)cc1
1.83 h | 0.517 h | 13 ×10⁻⁶ cm/s | – | O=c1ncn(Cc2ccc(F)cc2F)c2ccc(Oc3ncccc3C(F)(F)F)cc12
– | – | – | 3.9 | O=c1ncn(Cc2ccc(F)cc2F)c2cc(F)c(Oc3ncccc3C(F)(F)F)cc12
– | – | – | 3 | O=c1ncn(Cc2ccc(F)cc2F)c2ccc(Oc3ccncc3C(F)(F)F)cc12
1.55 h | 1 h | 7.1 ×10⁻⁶ cm/s | – | O=c1ncn(Cc2ccc(Br)cc2F)c2ccc(Oc3ncccc3C(F)(F)F)cc12
